# Assay results taken from ChEMBL document CHEMBL1800075, “Tricyclic imidazole antagonists of the Neuropeptide S Receptor” (Bioorg Med Chem Lett, 2010).
# pIC50: −log10 of the molar value.
# Experiments:
# [1] = target: T1, Neuropeptide S receptor (Homo sapiens, UniProt Q6W5P4); assay: Antagonist activity at human recombinant NPS receptor expressed in CHOK1 cells assessed as inhibition of NPS-induced calcium mobilization by FLIPR assay; type: functional, cell-based, CHO-K1
# T1 sequence (Q6W5P4 whole entry): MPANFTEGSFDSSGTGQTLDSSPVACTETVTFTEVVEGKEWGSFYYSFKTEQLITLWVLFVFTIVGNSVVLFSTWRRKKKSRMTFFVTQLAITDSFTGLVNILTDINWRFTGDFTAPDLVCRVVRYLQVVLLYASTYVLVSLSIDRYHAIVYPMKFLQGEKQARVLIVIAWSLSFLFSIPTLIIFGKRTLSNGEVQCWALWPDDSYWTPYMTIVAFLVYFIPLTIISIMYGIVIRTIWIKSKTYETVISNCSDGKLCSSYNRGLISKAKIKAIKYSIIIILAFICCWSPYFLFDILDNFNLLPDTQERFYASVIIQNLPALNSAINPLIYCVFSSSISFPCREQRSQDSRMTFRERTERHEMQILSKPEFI
# Summary of the method: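 Dual-sequence FLIPR Ca2+ mobilization on CHOK1 cells expressing recombinant NPSR, plated 24 h ahead at 15 K cells/well. Cells washed and loaded with Fluo4AM for 1 h at 37 °C, 5% CO2. Inhibition taken relative to NPS-stimulated control wells; IC50 from 4-parameter logistic fits; mean ± S.D. of multiple determinations.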
# [2] = target: rat MDR1 (ABCB1, P-glycoprotein) (Rattus norvegicus, UniProt P43245); assay: Permeability of the compound assessed as rat MDR1-mediated directional transport ratio by cell based assay; conditions: not told
# rat MDR1 (ABCB1, P-glycoprotein), sequence (P43245 whole entry): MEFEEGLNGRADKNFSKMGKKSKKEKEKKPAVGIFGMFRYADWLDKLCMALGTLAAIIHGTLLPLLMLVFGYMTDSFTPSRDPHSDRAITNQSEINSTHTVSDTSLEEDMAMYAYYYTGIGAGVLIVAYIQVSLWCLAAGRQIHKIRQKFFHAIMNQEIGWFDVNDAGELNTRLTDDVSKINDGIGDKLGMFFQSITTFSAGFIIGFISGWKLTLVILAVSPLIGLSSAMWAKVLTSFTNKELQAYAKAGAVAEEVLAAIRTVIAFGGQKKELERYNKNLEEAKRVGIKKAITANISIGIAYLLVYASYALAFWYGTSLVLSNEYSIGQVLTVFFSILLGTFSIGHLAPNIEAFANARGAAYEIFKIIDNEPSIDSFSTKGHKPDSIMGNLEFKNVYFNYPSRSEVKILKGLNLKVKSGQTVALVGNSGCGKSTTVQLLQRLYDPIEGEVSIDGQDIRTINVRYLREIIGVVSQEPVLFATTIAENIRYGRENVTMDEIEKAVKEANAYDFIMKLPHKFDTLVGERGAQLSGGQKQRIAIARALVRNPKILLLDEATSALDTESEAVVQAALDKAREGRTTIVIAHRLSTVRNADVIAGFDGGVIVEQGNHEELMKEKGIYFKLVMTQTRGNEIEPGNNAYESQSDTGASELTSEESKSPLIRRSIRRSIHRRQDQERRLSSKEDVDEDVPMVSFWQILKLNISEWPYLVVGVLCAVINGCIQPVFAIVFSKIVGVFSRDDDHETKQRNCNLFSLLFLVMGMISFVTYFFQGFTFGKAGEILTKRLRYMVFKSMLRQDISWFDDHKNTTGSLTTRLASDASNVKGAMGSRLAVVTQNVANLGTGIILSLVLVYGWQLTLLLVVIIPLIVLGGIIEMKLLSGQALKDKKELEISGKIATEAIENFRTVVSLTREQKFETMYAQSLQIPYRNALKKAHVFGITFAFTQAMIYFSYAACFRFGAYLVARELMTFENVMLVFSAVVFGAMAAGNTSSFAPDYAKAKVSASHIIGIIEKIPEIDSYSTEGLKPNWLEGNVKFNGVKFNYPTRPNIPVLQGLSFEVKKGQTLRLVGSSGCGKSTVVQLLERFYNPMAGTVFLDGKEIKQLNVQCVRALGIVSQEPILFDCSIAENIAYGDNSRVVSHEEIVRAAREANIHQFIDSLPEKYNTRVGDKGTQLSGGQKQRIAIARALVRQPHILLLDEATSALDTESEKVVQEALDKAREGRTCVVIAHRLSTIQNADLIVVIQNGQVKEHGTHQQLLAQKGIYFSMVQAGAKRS
# Summary of the method: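 Rat MDR1 directional transport ratio, calculated as (B–A)/(A–B). Average of three experiments; interassay variability 20%.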
# [3] = Passive permeability of the compound; type: ADME; conditions: not told
# [4] = Unbound fraction in rat plasma by ultracentrifugation; type: ADME, cell-free
# [5] = Lipophilicity, log D of the compound by HPLC method; type: physicochemical
# [6] = Inhibition of sodium channel site 2
# [7] = Ratio drug level in CSF to plasma in rat at 75 mg/kg, ip; type: ADME, organism-based; design: dose 75 mg/kg, route intraperitoneal
# Summary of the method: (§1)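 Compound given to rats at 75 mpk IP as a solution in 25% HPB-cyclodextrin. CSF and plasma sampled at 30 min and 2 h.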
# [8] = AUC (0 to infinity) in rat at 2 mg/kg, po; type: ADME, organism-based; design: time infinity, dose 2 mg/kg, route oral; conditions: plasma
# [9] = Inhibition of melatonin receptor
# [10] = Drug level in rat cerebrospinal fluid at 75 mg/kg, ip after 2 hrs; type: ADME, organism-based; design: dose 75 mg/kg, route intraperitoneal; conditions: read-out: Drug uptake; summary of the method: as §1
# [11] = Drug level in rat cerebrospinal fluid at 75 mg/kg, ip after 30 mins; type: ADME, organism-based; design: dose 75 mg/kg, route intraperitoneal; conditions: read-out: Drug uptake; summary of the method: as §1
# [12] = target: T2, Thromboxane A2 receptor (Homo sapiens, UniProt P21731); assay: Inhibition of thromboxane A2 receptor
# T2 sequence (P21731 whole entry): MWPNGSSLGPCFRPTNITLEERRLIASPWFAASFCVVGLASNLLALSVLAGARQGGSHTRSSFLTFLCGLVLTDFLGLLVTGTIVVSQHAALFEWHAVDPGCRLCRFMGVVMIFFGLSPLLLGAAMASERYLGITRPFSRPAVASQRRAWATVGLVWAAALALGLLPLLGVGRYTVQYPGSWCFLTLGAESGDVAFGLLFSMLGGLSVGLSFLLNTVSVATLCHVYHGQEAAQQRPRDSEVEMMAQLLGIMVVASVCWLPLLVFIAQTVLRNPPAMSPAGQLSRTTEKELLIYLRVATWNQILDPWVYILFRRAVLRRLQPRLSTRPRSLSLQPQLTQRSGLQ
# [13] = AUC (0 to infinity) in rat at 10 mg/kg, po; type: ADME, organism-based; design: time infinity, dose 10 mg/kg, route oral; conditions: plasma
# [14] = Drug level in plasma of rat at 30 mg/kg, ip measured after 1 hr; type: ADME, organism-based; design: dose 30 mg/kg, route intraperitoneal
# Summary of the method: (§2)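 Compound dosed to rats at 30 mpk IP. Plasma levels measured at 30 min, 1 h and 2 h. Unbound exposures obtained by correcting for plasma free fraction.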
# [15] = tested on: Plasma; assay: Unbound free concentration in rat plasma at 30 mg/kg, ip measured after 2 hrs; type: ADME, organism-based; design: dose 30 mg/kg, route intraperitoneal; conditions: in vivo; summary of the method: as §2
# [16] = target: Cannabinoid receptor 1 (Homo sapiens, UniProt P21554); assay: Inhibition of CB1 receptor
# Cannabinoid receptor 1, sequence (P21554 whole entry): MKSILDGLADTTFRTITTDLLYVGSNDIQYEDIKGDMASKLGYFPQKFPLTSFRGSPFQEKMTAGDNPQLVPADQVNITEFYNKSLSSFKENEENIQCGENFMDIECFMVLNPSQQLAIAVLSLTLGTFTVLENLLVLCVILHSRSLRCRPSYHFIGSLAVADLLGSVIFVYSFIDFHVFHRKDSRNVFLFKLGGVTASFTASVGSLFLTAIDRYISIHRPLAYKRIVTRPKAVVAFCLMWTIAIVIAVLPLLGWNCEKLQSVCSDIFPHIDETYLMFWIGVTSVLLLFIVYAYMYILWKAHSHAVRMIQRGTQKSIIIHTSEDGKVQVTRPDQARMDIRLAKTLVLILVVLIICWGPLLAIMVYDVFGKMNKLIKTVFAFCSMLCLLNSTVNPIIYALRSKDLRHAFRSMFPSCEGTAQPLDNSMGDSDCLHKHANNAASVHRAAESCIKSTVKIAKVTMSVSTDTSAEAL
# [17] = Drug level in plasma of rat at 30 mg/kg, ip measured after 30 mins; type: ADME, organism-based; design: dose 30 mg/kg, route intraperitoneal; summary of the method: as §2
# [18] = tested on: Plasma; assay: Unbound free concentration in rat plasma at 30 mg/kg, ip measured after 30 mins; type: ADME, organism-based; design: dose 30 mg/kg, route intraperitoneal; conditions: in vivo, 0.5 h; summary of the method: as §2
# [19] = Drug level in plasma of rat at 30 mg/kg, ip measured after 2 hrs; type: ADME, organism-based; design: dose 30 mg/kg, route intraperitoneal; summary of the method: as §2
# [20] = tested on: Plasma; assay: Unbound free concentration in rat plasma at 30 mg/kg, ip measured after 1 hr; type: ADME, organism-based; design: dose 30 mg/kg, route intraperitoneal; conditions: in vivo; summary of the method: as §2
# [21] = Clearance in iv dosed rat; type: ADME, organism-based; conditions: in vivo
# Summary of the method: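 IV clearance in rats measured in cassette dosing experiments.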
# [22] = Lipophilicity, log P of the compound; type: physicochemical; conditions: octanol/water
Structure (SMILES),pIC50 [1],efflux ratio [2],fraction unbound [4],other results
Fc1ccc(C2(Cc3ccccc3)c3ccccc3-c3nccn32)cc1 (configuration not stated),6.47,,,
Clc1ccc(C2(Cc3ccccc3)c3ccccc3-c3nccn32)cc1 (configuration not stated),6.45,,,
Cc1ccc(C2(Cc3ccccc3)c3ccccc3-c3nccn32)cc1 (configuration not stated),5.88,,,
N#Cc1ccc(C2(Cc3ccccc3)c3ccccc3-c3nccn32)cc1 (configuration not stated),6.41,0.9,0.17,Papp [3]: 33 ×10⁻⁶ cm/s
Brc1cccc(C2(Cc3ccccc3)c3ccccc3-c3nccn32)c1 (configuration not stated),5.76,,,
N#Cc1cccc(C2(Cc3ccccc3)c3ccccc3-c3nccn32)c1 (configuration not stated),5.50,,,
Brc1ccc(C2(Cc3ccccc3)c3ccccc3-c3nccn32)cn1 (configuration not stated),5.82,,,
Brc1ccc(C2(Cc3ccccc3)c3ccccc3-c3nccn32)nc1 (configuration not stated),5.66,,,
Brc1ccc(C2(CC3CCCC3)c3ccccc3-c3nccn32)cn1 (configuration not stated),6.07,1.3,0.013,Papp [3]: 25 ×10⁻⁶ cm/s
COc1ccc2c(c1)C(CCC(=O)N1[C@H](C)CC[C@@H]1C)(c1ccc(Cl)cc1)n1ccnc1-2 (some centres not stated),7.30,2.2,0.007,AUC(0-inf) [8]: 0.115 µM·h
CCN(CC)C(=O)CCC1(c2ccc(Cl)cc2)c2c(OC)cccc2-c2nccn21 (configuration not stated),7.37,2.9,0.013,concentration at 1 h [14]: 5100 nM; Cp(f) [15]: 39 nM; pIC50 [16]: 5.22; concentration at 0.5 h [17]: 7800 nM; Cp(f) [18]: 101 nM; AUC(0-inf) [13]: 1.15 µM·h; concentration at 2 h [19]: 3000 nM; Cp(f) [20]: 66 nM
Brc1ccc(C2(Cc3ccccc3)c3cccnc3-c3nccn32)cc1 (configuration not stated),5.84,,,
CC(C1CCN(C(=O)CCC2(c3ccc(Cl)cc3)c3ccccc3-c3nccn32)CC1)N1CCCC1 (mixture of isomers),6.90,34.2,0.081,clearance [21]: 38 mL/min/kg
CC(C1CCN(C(=O)CCC2(c3ccc(Cl)cc3)c3ccccc3-c3nccn32)CC1)N1CCC(F)(F)C1 (mixture of isomers),6.62,2,0.029,clearance [21]: 38 mL/min/kg
CC(C)N(C(=O)CCC1(c2ccc(Cl)cc2)c2ccccc2-c2nccn21)C(C)C (racemic),7.02,1.4,0.008,clearance [21]: 26 mL/min/kg
CCN(C(=O)CCC1(c2ccc(Cl)cc2)c2ccccc2-c2nccn21)C(C)C (racemic),6.86,2.3,0.007,clearance [21]: 31 mL/min/kg
CCN(CC)C(=O)CCC1(c2ccc(Cl)cc2)c2ccccc2-c2nccn21 (racemic),,,,clearance [21]: 38 mL/min/kg; AUC(0-inf) [13]: 0.18 µM·h
"CCN(CC)C(=O)CCC1(c2ccc(Cl)cc2)c2ccccc2-c2nccn21 (single isomer, unassigned)",7.05,2.1,0.022,

# Continued, in another order:
pIC50 [1],efflux ratio [2],fraction unbound [4],Structure (SMILES),other results
6.18,,,Fc1ccc(C2(CC3CCOCC3)c3ccccc3-c3nccn32)cc1 (configuration not stated),
6.20,,,N#Cc1ccc(C2(CC3CCOCC3)c3ccccc3-c3nccn32)cc1 (configuration not stated),
6.87,1.4,0.018,Clc1ccc(C2(CC3CCOCC3)c3ccccc3-c3nccn32)cc1 (configuration not stated),Papp [3]: 31 ×10⁻⁶ cm/s
6.84,0.6,0.011,N#Cc1ccc(C2(CC3CCCC3)c3ccccc3-c3nccn32)cc1 (configuration not stated),Papp [3]: 22 ×10⁻⁶ cm/s
6.94,1.6,,N#Cc1ccc(C2(CC3CCCCC3)c3ccccc3-c3nccn32)cc1 (configuration not stated),Papp [3]: 17 ×10⁻⁶ cm/s
7.09,1.3,0.016,COc1ccc2c(c1)C(CC1CCOCC1)(c1ccc(Cl)cc1)n1ccnc1-2 (configuration not stated),logD [5]: 3.2; pIC50 [6]: 5.40; Ratio [7]: 1%; AUC(0-inf) [8]: 0.114 µM·h; pIC50 [9]: 5.89; concentration at 2 h [10]: 153 nM; concentration at 0.5 h [11]: 594 nM; pIC50 [12]: 5.15
7.34,,0.008,COc1cccc2c1C(CC1CCOCC1)(c1ccc(Cl)cc1)n1ccnc1-2 (configuration not stated),AUC(0-inf) [13]: 0.425 µM·h
6.88,1.6,0.011,CCC1CCCCN1C(=O)CCC1(c2ccc(Cl)cc2)c2ccccc2-c2nccn21 (mixture of isomers),clearance [21]: 20 mL/min/kg
7.02,1.7,0.006,O=C(CCC1(c2ccc(Cl)cc2)c2ccccc2-c2nccn21)N1C2CCCC1CC2 (mixture of isomers),clearance [21]: 34 mL/min/kg
7.04,1.5,0.006,C[C@@H]1CC[C@H](C)N1C(=O)CCC1(c2ccc(Cl)cc2)c2ccccc2-c2nccn21 (mixture of isomers),clearance [21]: 36 mL/min/kg
6.42,,,Brc1ccc(C2(Cc3ccccc3)c3ccccc3-c3nccn32)cc1 (racemic),
6.43,1.7,< 0.01,N#Cc1ccccc1CC1(c2ccc(Br)cc2)c2ccccc2-c2nccn21 (racemic),Papp [3]: 17 ×10⁻⁶ cm/s
6.45,2.1,0.021,Brc1ccc(C2(Cc3cccnc3)c3ccccc3-c3nccn32)cc1 (racemic),Papp [3]: 31 ×10⁻⁶ cm/s
6.60,,,Brc1ccc(C2(CC3CCCCC3)c3ccccc3-c3nccn32)cc1 (racemic),
6.49,,,Brc1ccc(C2(CC3CCCC3)c3ccccc3-c3nccn32)cc1 (racemic),
7.04,1.2,0.19,Brc1ccc(C2(CC3CCOCC3)c3ccccc3-c3nccn32)cc1 (racemic),Papp [3]: 31 ×10⁻⁶ cm/s; clearance [21]: 48 mL/min/kg
6.81,,,Brc1ccc(C2(CCC3CCOCC3)c3ccccc3-c3nccn32)cc1 (racemic),
6.79,,0.01,Brc1ccc(C2(Cc3ccccc3)c3ccccc3-c3nccn32)cc1 (stereo in doubt; 2),logP [22]: > 3.8; Papp [3]: 10 ×10⁻⁶ cm/s
